High-throughput results as filed in PubChem BioAssay.
NALP3 yeast inh: inhibitors of NALP3 inflammasome in yeast; 330,000 compounds, 0.39% hits; AID 2825; inhibition, % at 10 µM; Yeast reconstituted NLRP3/ASC/caspase-1, beta-gal luminescence, 24 h;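 active = inhibition of 50% or more; inactive = inhibition below 50%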;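 also: plate controls were induced DMSO wells for no effect and uninduced yeast grown without galactose for full effect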
Calb FLC: C. albicans growth modulation with fluconazole. C. albicans CaCi-2 + fluconazole, Alamar Blue growth, 48 h. growth inhibition, % (test concentration not listed). 300,000 compounds, 0.57% hits;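 active = growth inhibition above about 58% in most replicates, limit read from the data, passing the limit was not always enough; inconclusive = exactly half the replicates above a set limit; inactive = most replicates below a set limit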;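 also: all wells also contain fluconazole at 8 µg/ml as a sub-toxic cotreatment; 0% = median of DMSO wells and 100% = median of geldanamycin control wells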
T cruzi repl: T. cruzi replication inhibition | AID 1885 | T. cruzi beta-gal in NIH3T3, luminescence, 90 h | 300,000 compounds, 1.4% hits | inhibition, % (no concentration beside the values);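 active = mean inhibition across valid replicates above about 55%, limit read from the data; inconclusive = mean below that limit but half or more replicates reach it; inactive = mean below it, under half of replicates reach it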;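 also: signal also drops with host cell toxicity which is not excluded here; 0% = plate median of DMSO wells and 100% = zero luminescence signal; higher percent means less beta-gal luminescence so fewer parasites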
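assay system = mouse NIH/3T3 fibroblasts infected with β-gal-expressing T. cruzi Tulahuen C4 | input = 5,000 NIH/3T3 host cells per well | buffer or medium = DMEM plus 2% FBS | timing = 3 h host attachment, then at least 90 h co-culture | measured by = GalScreen luminescence, 60 min | evaluation = luminescence reflecting intracellular parasite burden, expressed as percent inhibition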
PolyA inhibitor: inhibitors of polyadenylation in S. cerevisiae. activity score, % at 12 µM. S. cerevisiae SKY197-pL101 polyadenylation reporter, beta-gal luminescence; efflux-impaired pdr1/pdr3 knockout yeast; score 100 = 6 SD above DMSO. 300,000 compounds, 0.02% hits;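 active = lowest replicate activity score at least 50, where 100 means six control SD above control mean; inconclusive = lowest score under 50 but half or more replicates reach 50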;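 also: yeast exposed to compound for 9 h at 30 °C; higher score means more reporter readthrough which indicates perturbed polyadenylation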
NALP1 yeast inh: blocks the NALP1 inflammasome reconstituted in yeast; S. cerevisiae NALP1/ASC/caspase-1 growth, X-gal OD620, 72 h; AID 2071; 280,000 compounds, 0.61% hits; inhibition, % at 10 µM; in the data active = inhibition mostly above about 24%, no sharp cut-off; inactive = mostly below about 32%
L major viab: inhibitors of Leishmania major promastigote growth | Leishmania major promastigotes, resazurin fluorescence viability | inhibition, % at 10 µM | 200,000 compounds, 9% hits | AID 1063; in the data active = inhibition above about 50%;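 also: promastigotes grown with compound for 44 hours at 28 °C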
Active calls of the source: *; ? = inconclusive; . = no result given. The sample as a whole holds a higher share of hits than the screen did.

SMILES	NALP3 yeast inh	Calb FLC	T cruzi repl	PolyA inhibitor	NALP1 yeast inh	L major viab
S=C(NCCc1ccccc1)N1CCn2cccc2C1c1cccnc1 (configuration not stated)	3.7	-7.9	67.7*	-18.0	-15.4	94.9*
Cc1nn(-c2ccccc2)c(Cl)c1/C=C/C(=O)c1ccccc1	1.7	-5.5	-0.5	-22.3	-25.6	69.2*
CC(C)Cn1c(/C=C/c2ccco2)nc2ccccc21	7.1	27.5	26.4	-9.7	47.8	61.1*
Cc1ccc(C(=O)NNC(=O)c2ccc3ccccc3c2O)cc1	26.5	32.0	-12.5	5.3	-38.9	.
O=C(/C=C/c1ccc(Br)cc1)c1ccc(NC2=NCCCS2)cc1	21.4	11.2	45.1	-8.1	13.4	100.3*
COc1cccc(C2CC(c3ccccc3)=NN2S(=O)(=O)c2ccc(C)cc2)c1OC (configuration not stated)	9.0	.	8.5	.	9.3	61.1*
CCOC(=O)c1c(C)[n+](-c2ccc(C)cc2)c(CC)c2cc(OC)c(OC)cc12	-0.1	-15.9	55.1*	15.0	0.6	.
CC1CC(C)CN(CC(C)(C)NS(=O)(=O)c2ccc(Cl)cc2)C1 (configuration not stated)	13.3	-5.5	8.7	-38.3	13.4	95.2*
CC(C)N(CCNC(=O)c1nn(Cc2ccccc2)c(=O)c2ccccc12)C(C)C	8.1	-0.4	54.6*	-11.5	13.6	.
COc1ccc(Oc2ccc(/C=C/C(=O)c3ccc(O)cc3)cc2[N+](=O)[O-])cc1	32.2	-6.6	4.5	-20.2	33.1	100.2*
O=C(/C=C/c1ccccc1)NC(NC(=S)Nc1ccc(Cl)cc1)C(Cl)(Cl)Cl (configuration not stated)	7.8	-8.8	72.0*	-3.0	-0.3	46.3
CCn1c(SCC(=O)Nc2cccc(NC(C)=O)c2)nnc1-c1ccco1	9.3	-5.8	-9.0	6.7	9.9	.
CN1CCN(c2ccc(Cl)cc2NC(=O)c2cc(=O)[nH]c3ccccc23)CC1	3.8	.	.	.	.	.
CCOc1ccccc1N1CCN(Cc2cn[nH]c2-c2ccc(F)cc2)CC1	24.3	-13.8	.	1.6	-4.7	.
NCC(=O)N1CCC(C(=O)N[C@@H](Cc2c[nH]c3ccccc23)C(=O)O)CC1	15.8	-2.2	-11.0	5.4	2.9	.
CSc1ccccc1C(=O)C1CCCN(Cc2c(C)n(C)n(-c3ccccc3)c2=O)C1 (configuration not stated)	15.2	-11.3	6.1	.	10.8	6.1
C/C(Cl)=C\C[N+](C)(C)CC(=O)OCCc1ccccc1	-4.5	-7.4	-21.1	17.5	-4.1	.
O=C(Nc1nncs1)C1CC(=O)N(CCc2ccc(F)cc2)C1 (configuration not stated)	19.6	-5.5	-22.4	-12.5	7.6	.
O=C(O)CN1C(=O)C(=O)N(Cc2ccc(Cl)cc2Cl)C1=O	1.8	3.7	-7.1	1.2	-0.8	.
Clc1ccc(CSc2nnc(CNc3cccc(Cl)c3)o2)cc1	22.5	39.4	49.3	5.6	6.7	17.8
N=c1c2c(ncn1Cc1ccco1)Oc1ccc3ccccc3c1C2c1ccccc1 (configuration not stated)	25.6	-4.7	45.3	-6.5	56.9*	96.3*
CCOc1ccc(NC(=S)N=Nc2c(O)[nH]c3ccccc23)cc1	22.3	-12.3	43.3	3.2	3.0	97.8*
Cc1ccc(OCC(O)CNC2CCCC2)c(C)c1 (configuration not stated)	16.3	-1.2	1.6	-19.6	4.1	.
Cc1ccc(C(C)C)c(OCC(O)CN2CCN(CCO)CC2)c1 (configuration not stated)	29.0	-13.9	12.0	17.7	6.6	1.2
Cc1ccc(NC(=S)NC2CC3CCC(C2)N3Cc2ccco2)c(C)c1 (configuration not stated)	9.7	-2.1	-9.3	8.1	22.1	89.3*
SMILES	NALP3 yeast inh	Calb FLC	T cruzi repl	PolyA inhibitor	NALP1 yeast inh	L major viab
Cc1cc(S(=O)(=O)Nc2cc(C)c(O)c(C)c2)c(C)s1	1.4	5.9	-0.6	8.9	40.0*	100.4*
COC(=O)C(C)(C)ONC(=O)Nc1ccccc1	-3.2	2.8	-14.0	-5.3	32.4	-5.3
COc1ccc(C2C(C#N)=C(N)N(c3cccnc3)C3=C2C(=O)CCC3)cc1Cn1cc([N+](=O)[O-])cn1 (configuration not stated)	10.4	7.3	-0.8	-5.0	10.8	88.5*
C=CCN(CC=C)C(=S)NC(=O)c1ccc(OC)cc1	18.8	26.6	32.6	-7.4	23.6	8.3
COc1ccc(C(=O)Sc2nncc3ccccc23)cc1	-25.2	-15.5	0.5	1.3	1.1	-4.3
Nc1nc2n(n1)C(c1cccc(Br)c1)CC(c1ccc(F)cc1)N2 (configuration not stated)	-10.9	6.2	5.2	-11.5	4.4	92.8*
Cc1ccc(C(=O)NCc2ccc(F)cc2)cc1NC1=NC2CS(=O)(=O)CC2S1 (configuration not stated)	4.5	-7.4	-1.6	-11.7	18.5	.
COc1ccc(CCN2CC(C(=O)NCc3c(C)n[nH]c3C)CCC2=O)cc1 (configuration not stated)	2.6	-2.7	0.2	0.7	-3.2	.
COc1ccc(-c2cc(-c3ccccc3)n[nH]2)c(O)c1	29.4	-3.2	3.6	-0.6	6.9	47.5
S=c1[nH]nc(C2CCCCC2)n1/N=C/c1cccc(Cl)c1Cl	15.9	-5.8	7.4	-24.2	-6.3	.
COc1ccc(CNC(=O)c2ccc(Br)cc2)cc1	26.9	10.3	-8.4	-35.0	1.5	-1.1
CCOc1ccccc1-c1nc(-c2cc3ccc(C)cc3[nH]c2=O)no1	14.3	4.3	31.0	11.4	0.2	68.9*
O=C(C1CC1)N1N=C(c2ccncc2)CC1(O)C(F)(F)F (configuration not stated)	7.4	-9.1	-4.5	6.9	7.9	-4.9
COc1cccc(NC(=O)N2CCN(c3cccc(C)c3C)CC2)c1	25.4	?	3.1	-8.7	16.8	81.3*
CCOc1ccc(S(=O)(=O)Nc2nc3ccccc3nc2Cl)cc1	5.7	23.3	-4.0	17.9	8.5	.
CCOC(=O)c1ccc(NC(=O)CN(Cc2ccc(Cl)cc2)S(C)(=O)=O)cc1	5.7	11.4	20.2	14.3	5.6	99.5*
CCOC(=O)c1c(-c2ccccc2)csc1NC(=O)CCN1CCOCC1	21.1	31.7	-6.6	-82.2	41.7	98.1*
Cc1ccc(S(=O)(=O)N2CC=C(C(=O)NC3CC3)CC2)cc1	-6.9	-3.8	1.6	?	.	.
Cc1nc2cc(-c3cccc(F)c3)nn2c(C)c1CCC(=O)NC(C)CCc1ccco1 (configuration not stated)	17.2	2.1	39.3	-10.6	-27.6	99.8*
CC(C)CC(=O)Nc1ccc2nn(-c3ccccc3)nc2c1	35.2	-1.7	4.3	1.8	41.0	-1.5
COc1ccc(O)c(/C=N/NC(=S)Nc2cccnc2)c1	18.1	2.7	-6.3	6.4	-30.8	94.1*
COCCCNC(=O)C1CCN(C(=O)c2cc3sccc3n2Cc2ccc(F)cc2)CC1	5.4	6.0	-0.1	-5.2	12.9	13.9
Cc1ccc2nc(NC(=O)CSc3nc(=O)n(CCN(C)C)c4c3CCCC4)sc2c1	-10.7	5.3	-0.8	13.6	.	.
